Results on eight compounds are retold here after ChEMBL document CHEMBL1123535, “Thiol addition to quinones: model reactions for the inactivation of thymidylate synthase by 5-p-benzoquinonyl-2'-deoxyuridine 5'-phosphate” (J Med Chem, 1986).

Experiment [1] concerns the target T1, Thymidylate synthase (Homo sapiens, UniProt P04818). Nature of the experiment: The rate constant with methyl mercaptoacetate in Acetonitrile and buffered aqueous acetonitrile solution at concentration of 0.00096 M. In outline: (§1)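 Quinone nucleoside reacted with excess methyl mercaptoacetate in deoxygenated acetonitrile at […]. Water content was varied by adding known amounts of water to acetonitrile dried over 3-Å sieves. Initial quinone was 7.4×10^-5 to 1.6×10^-4 M, and thiol was varied. Pseudo-first-order kobsd was measured, and k2 came from log kobsd = log k2 + n log[thiol].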
Target sequence in this assay (P04818 2-313 limits assumed): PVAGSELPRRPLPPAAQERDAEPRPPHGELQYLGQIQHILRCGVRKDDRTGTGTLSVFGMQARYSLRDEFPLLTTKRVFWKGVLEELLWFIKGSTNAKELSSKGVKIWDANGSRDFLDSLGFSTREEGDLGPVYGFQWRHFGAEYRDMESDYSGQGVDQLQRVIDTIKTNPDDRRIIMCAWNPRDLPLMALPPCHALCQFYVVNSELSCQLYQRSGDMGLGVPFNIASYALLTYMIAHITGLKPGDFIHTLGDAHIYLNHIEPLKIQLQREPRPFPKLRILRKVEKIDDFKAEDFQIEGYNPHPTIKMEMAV

Experiment [2] concerns the target T1, Thymidylate synthase. Nature of the experiment: The observed rate constant with methyl mercaptoacetate in Acetonitrile and buffered aqueous acetonitrile solution at 1.4 x 10e-4 M concentration of 0.0020. In outline: as §1
Target sequence in this assay (P04818 2-313 limits assumed): as above
Experiment [3] addresses T1, Thymidylate synthase. Nature of the experiment: The observed rate constant with methyl mercaptoacetate in Acetonitrile and buffered aqueous acetonitrile solution at 9.7 x 10e-5 M concentration of 0.0096 M. The method, boiled down: as §1
Target sequence in this assay (P04818 2-313 limits assumed): as above
Experiment [4] has as its target T1, Thymidylate synthase. The experiment in a line: The observed rate constant with methyl mercaptoacetate in Acetonitrile and buffered aqueous acetonitrile solution at 9.7 x 10e-5 M concentration of 0.0029 M. In outline: as §1
Target sequence in this assay (P04818 2-313 limits assumed): as above
In experiment [5] the target is T1, Thymidylate synthase. Nature of the experiment: The observed rate constant with methyl mercaptoacetate in Acetonitrile and buffered aqueous acetonitrile solution at 1.4 x 10e-4 M concentration of 0.0039. In outline: as §1
Target sequence in this assay (P04818 2-313 limits assumed): as above
The target of experiment [6] is T1, Thymidylate synthase. The experiment in a line: The observed rate constant with methyl mercaptoacetate in Acetonitrile and buffered aqueous acetonitrile solution at 9.7 x 10e-5 M concentration of 0.00096 M. In outline:
as §1
Target sequence in this assay (P04818 2-313 limits assumed): as above

For experiment [7], the target named is T1, Thymidylate synthase. The experiment in a line: The rate constant with methyl mercaptoacetate in Acetonitrile and buffered aqueous acetonitrile solution at concentration of 0.0077 M. The method, boiled down:
as §1

Experiment [8] has as its target T1, Thymidylate synthase. The experiment in a line: The observed rate constant with methyl mercaptoacetate in Acetonitrile and buffered aqueous acetonitrile solution at 1.6 x 10e-4 M concentration of 0.0036 M. In outline: as §1
The target of experiment [9] is T1, Thymidylate synthase. Nature of the experiment: The rate constant with methyl mercaptoacetate in Acetonitrile and buffered aqueous acetonitrile solution at concentration of 0.0039 M. In outline:
as §1

Experiment [10] deals with T1, Thymidylate synthase. The experiment in a line: The observed rate constant with methyl mercaptoacetate in Acetonitrile and buffered aqueous acetonitrile solution at 9.7 x 10e-5 M concentration of 0.0048 M. The method, boiled down:
as §1

For experiment [11], the target named is T1, Thymidylate synthase. The experiment in a line: The observed rate constant with methyl mercaptoacetate in Acetonitrile and buffered aqueous acetonitrile solution at 7.4 x 10e-5 M concentration of 0.00098 M. The method, boiled down: as §1
For experiment [12], the target named is T1, Thymidylate synthase. The experiment in a line: The observed rate constant with methyl mercaptoacetate in Acetonitrile and buffered aqueous acetonitrile solution at 1.6 x 10e-4 M concentration of 0.0026 M. The method, boiled down:
as §1

Experiment [13] addresses T1, Thymidylate synthase. Nature of the experiment: The observed rate constant with methyl mercaptoacetate in Acetonitrile and buffered aqueous acetonitrile solution at 1.6 x 10e-4 M concentration of 0.0061 M. The method, boiled down: as §1
Experiment [14] deals with T1, Thymidylate synthase. Nature of the experiment: The observed rate constant with methyl mercaptoacetate in Acetonitrile and buffered aqueous acetonitrile solution at 1.4 x 10e-4 M concentration of 0.0077. In outline:
as §1

The target of experiment [15] is T1, Thymidylate synthase. Nature of the experiment: The rate constant with methyl mercaptoacetate in Acetonitrile and buffered aqueous acetonitrile solution at concentration of 0.012 M. In outline:
as §1

Experiment [16] concerns the target T1, Thymidylate synthase. The experiment in a line: The observed rate constant with methyl mercaptoacetate in Acetonitrile and buffered aqueous acetonitrile solution at 7.4 x 10e-5 M concentration of 0.0019 M. The method, boiled down:
as §1

Experiment [17] deals with T1, Thymidylate synthase. The experiment in a line: The observed rate constant with methyl mercaptoacetate in Acetonitrile and buffered aqueous acetonitrile solution at 7.4 x 10e-5 M concentration of 0.0039 M. The method, boiled down:
as §1

In experiment [18] the target is T1, Thymidylate synthase. The experiment in a line: The observed rate constant with methyl mercaptoacetate in Acetonitrile and buffered aqueous acetonitrile solution at 1.6 x 10e-4 M concentration of 0.012 M. The method, boiled down: as §1
Experiment [19] addresses T1, Thymidylate synthase. Nature of the experiment: The observed rate constant with methyl mercaptoacetate in Acetonitrile and buffered aqueous acetonitrile solution at 1.6 x 10e-4 M concentration of 0.0015 M. In outline: as §1
The target of experiment [20] is T1, Thymidylate synthase.
The target of experiment [21] is T1, Thymidylate synthase. Nature of the experiment: Binding affinity against thymidylate synthase. The method, boiled down:
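Thymidylate synthase was inactivated at pH 6.8 and 30 °C, and time-dependent loss of activity was followed. Observed inactivation rate constants, including runs with substrate present (substrate protection), were fitted to 1/kobsd = [Ki[S]/(Km[I]) + Ki/kinact](1/[I]) + 1/kinact to give Ki and kinact. The second-order constant was taken as kinact/Ki.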
Target sequence in this assay (P04818 whole entry): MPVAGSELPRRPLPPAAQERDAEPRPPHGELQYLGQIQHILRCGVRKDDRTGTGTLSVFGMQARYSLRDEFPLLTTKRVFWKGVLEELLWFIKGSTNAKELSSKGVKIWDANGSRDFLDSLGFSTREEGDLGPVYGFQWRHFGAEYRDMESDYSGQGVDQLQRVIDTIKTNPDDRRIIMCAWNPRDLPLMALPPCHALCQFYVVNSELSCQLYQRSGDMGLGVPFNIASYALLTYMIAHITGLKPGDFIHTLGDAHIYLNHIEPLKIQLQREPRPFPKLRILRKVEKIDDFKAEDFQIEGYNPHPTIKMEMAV

Experiment [22] addresses T1, Thymidylate synthase. Nature of the experiment: The rate constant in Acetonitrile and buffered aqueous acetonitrile solution, at 30 degrees C and pH 6.8.
In experiment [23] the target is T1, Thymidylate synthase. Nature of the experiment: The rate constant in Acetonitrile and buffered aqueous acetonitrile solution, at 25 degrees Celsius and pH 7.4.
The target in experiment [24] is T1, Thymidylate synthase. The experiment in a line: The rate constant in 75% aqueous Acetonitrile […] as reagent.
Experiment [25] has as its target T1, Thymidylate synthase. Nature of the experiment: The rate constant in 75% aqueous Acetonotrileas methyl mercaptoacetate as reagent.
Experiment [26] deals with T1, Thymidylate synthase. The experiment in a line: The rate constant in 70% ethanol.
The target of experiment [27] is T1, Thymidylate synthase. The experiment in a line: The rate constant in Acetonitrile and buffered aqueous acetonitrile solution, at 30 degrees Celsius and pH 8.1.

By Ki is commonly meant a dissociation constant, usually derived from enzyme kinetics or from competition with a known ligand.

For `CC(=O)OC[C@H]1O[C@@H](n2cc(C3=CC(=O)C=CC3=O)c(=O)[nH]c2=O)C[C@@H]1OC(C)=O`, the k2 on Thymidylate synthase [1] is 0.53 M⁻¹ s⁻¹; on Thymidylate synthase [7], 2.3 M⁻¹ s⁻¹; on Thymidylate synthase [9], 4.7 M⁻¹ s⁻¹; at Thymidylate synthase [15], 1.7 M⁻¹ s⁻¹. The k obs at Thymidylate synthase [2] came to 0.00434 s⁻¹; at Thymidylate synthase [3], 0.00501 s⁻¹; at Thymidylate synthase [4], 0.00154 s⁻¹; on Thymidylate synthase [5] it was 0.00969 s⁻¹; at Thymidylate synthase [6], 0.000434 s⁻¹; on Thymidylate synthase [8], 0.00518 s⁻¹. Besides, the k obs at Thymidylate synthase [10] worked out at 0.0025 s⁻¹; at Thymidylate synthase [11], 0.00384 s⁻¹; at Thymidylate synthase [12], 0.00334 s⁻¹; at Thymidylate synthase [13], 0.00952 s⁻¹; on Thymidylate synthase [14] it was 0.0167 s⁻¹; at Thymidylate synthase [16], 0.00919 s⁻¹. The values for the k obs on Thymidylate synthase [17], on Thymidylate synthase [18] and on Thymidylate synthase [19] were 0.0184 s⁻¹, 0.0197 s⁻¹ and 0.00184 s⁻¹, respectively.

On Thymidylate synthase [20], `O=C1C=CC(=O)C(c2cn([C@H]3C[C@H](O)[C@@H](COP(=O)(O)O)O3)c(=O)[nH]c2=O)=C1` showed a k cat of 0.065 s⁻¹. This compound showed an inhibition constant (Ki) at Thymidylate synthase [21] of 2 µM. This compound also came in with a k2 on Thymidylate synthase [22] of 32000 M⁻¹ s⁻¹.

At Thymidylate synthase [23], `CC1C=CC(=O)O1` (centres undefined) had a k2 of 0.037 M⁻¹ s⁻¹.

In the case of `O=C1C=CC(=O)C(c2cn([C@H]3C[C@H](O)[C@@H](CO)O3)c(=O)[nH]c2=O)=C1`, the k2 is 5 M⁻¹ s⁻¹ on Thymidylate synthase [24] and > 1000 M⁻¹ s⁻¹ at Thymidylate synthase [25].

Take `O=C1C=CC(=O)C(c2ccccc2)=C1`: the k2 at Thymidylate synthase [22] is 2600 M⁻¹ s⁻¹.

`CC1=CC(=O)c2ccccc2C1=O`: the k2 at Thymidylate synthase [26] came out at 0.14 M⁻¹ s⁻¹.

As to `C=CC(=O)OC`, the k2 on Thymidylate synthase [27] worked out at 0.11 M⁻¹ s⁻¹.

Turning to `O=c1ccn([C@H]2C[C@H](O)[C@@H](COP(=O)(O)O)O2)c(=O)[nH]1`, the k2 at Thymidylate synthase [22] was > 760000 M⁻¹ s⁻¹.
